In brackets after ≈: the same amount, converted by molar mass. Activity calls are given as the source filed them. The calls are words filed in the database; no cut-off is given here.

The target of data set [1] is T1, Enoyl-[acyl-carrier-protein] reductase [NADH] (Mycobacterium tuberculosis) (UniProt P9WGR1).
T1 sequence (whole entry): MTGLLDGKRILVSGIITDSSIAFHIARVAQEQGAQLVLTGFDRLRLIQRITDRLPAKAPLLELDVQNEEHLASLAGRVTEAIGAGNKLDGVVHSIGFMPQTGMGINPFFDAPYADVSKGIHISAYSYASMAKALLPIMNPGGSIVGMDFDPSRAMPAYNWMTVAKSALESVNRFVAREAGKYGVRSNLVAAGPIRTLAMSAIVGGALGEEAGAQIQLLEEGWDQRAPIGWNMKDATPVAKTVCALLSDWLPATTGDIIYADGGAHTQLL
In words: Inhibition of Mycobacterium tuberculosis H37Rv InhA assessed as reduction of trehalose dimycolate synthesis at 40 uM preincubated for 1 hr followed by [14C]glucose addition and measured after 24 hrs by TLC analysis.

Data set [2] relates to Mycobacterium kansasii. In words: Antimycobacterial activity against Mycobacterium kansasii 235/80 after 14 days. Type of data set: functional. Conditions: 235/80, 336 h.
Data set [3] has as its system Mycobacterium kansasii. In words: Antimycobacterial activity against Mycobacterium kansasii 6509/96 after 14 days. Type of data set: functional. The note with it: 6509/96, 336 h.
For data set [4], the system named is Mycobacterium tuberculosis. In words: Antimycobacterial activity against Mycobacterium tuberculosis H37Rv after 25 days by drop dilution method. It is filed as functional, organism-based.
Data set [5] relates to Mycobacterium kansasii. The experiment in a line: Antimycobacterial activity against Mycobacterium kansasii 235/80 after 21 days. It is filed as functional. The note with it: 235/80, 504 h.
For data set [6], the system named is Mycobacterium tuberculosis. The experiment in a line: Antimycobacterial activity against Mycobacterium tuberculosis H37Rv after 21 days. It is filed as functional. The note with it: 504 h.
Data set [7] concerns Mycobacterium avium. In words: Antimycobacterial activity against INH/RIF/OFX resistant Mycobacterium avium 330/88 after 14 days. It is filed as functional. Conditions: 330/88, 336 h.
In data set [8] the test system is Mycobacterium tuberculosis. In words: Effect on short chain fatty acid acid synthesis in Mycobacterium tuberculosis H37Rv at 40 uM preincubated for 1 hr followed by [14C]glucose addition and measured after 24 hrs by TLC analysis. It is filed as functional, organism-based.
Data set [9] can be described thus: Selectivity index, ratio of IC50 for human HepG2 cells to MIC for Mycobacterium tuberculosis H37Rv after 14 days. Conditions: read-out: Selectivity Index. Type of data set: toxicity. In a few lines:
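SI is calculated as HepG2 IC50 divided by MIC. HepG2 cells (passage 2-4) were grown in EMEM with 10% FBS, L-glutamine and non-essential amino acids. Compounds in DMSO were tested in triplicate at eight concentrations, and viability was read by MTS tetrazolium reduction. IC50 is the concentration reducing viability to 50% of control. 10% DMSO served as the 0% viability control.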

Data set [10] relates to Mycobacterium tuberculosis. The experiment in a line: Antimycobacterial activity against Mycobacterium tuberculosis H37Rv over producing InhA after 25 days by drop dilution method. It is filed as functional, organism-based.
For data set [11], the system named is Mycobacterium kansasii. In words: Antimycobacterial activity against Mycobacterium kansasii 6509/96 after 21 days. It is filed as functional. The note with it: 6509/96, 504 h.
Data set [12] addresses T1, Enoyl-[acyl-carrier-protein] reductase [NADH] (Mycobacterium tuberculosis). The experiment in a line: Inhibition of Mycobacterium tuberculosis H37Rv InhA assessed as reduction of trehalose monomycolate synthesis at 40 uM preincubated for 1 hr followed by [14C]glucose addition and measured after 24 hrs by TLC analysis.
For data set [13] the target is unchanged. The experiment in a line: Inhibition of Mycobacterium tuberculosis H37Rv InhA assessed as reduction of cardiolipin synthesis at 40 uM preincubated for 1 hr followed by [14C]glucose addition and measured after 24 hrs by TLC analysis.
Data set [14] shares this target. The experiment in a line: Inhibition of Mycobacterium tuberculosis H37Rv InhA assessed as reduction of phosphatidylethanolamine synthesis at 40 uM preincubated for 1 hr followed by [14C]glucose addition and measured after 24 hrs by TLC analysis.
Another data set has as its system HepG2. In words: Cytotoxicity against human HepG2 cells assessed as reduction in cell viability by MTS assay. It is filed as cell-based. In a few lines:
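HepG2 human hepatocellular carcinoma cells (passage 2-4) were cultured in Eagle's MEM with 10% FBS, 1% L-glutamine and non-essential amino acids. Compounds were dissolved in DMSO and tested in triplicate at eight concentrations. Viability was read by colorimetric MTS tetrazolium reduction. Controls were 100% viability and 0% viability (10% DMSO). IC50 is the concentration reducing viability to 50% of control.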
On the technique in general: Tetrazolium assays rely on reduction of a dye to a coloured formazan, in cell work by metabolically active cells.

For data set [15], the system named is Mycobacterium avium. In words: Antimycobacterial activity against INH/RIF/OFX resistant Mycobacterium avium 330/88 after 21 days. Conditions: 330/88, 504 h. It is filed as functional.
Data set [16] deals with Mycobacterium tuberculosis. The experiment in a line: Antimycobacterial activity against Mycobacterium tuberculosis H37Rv after 14 days. It is filed as functional. Conditions: 336 h.
The test system of data set [17] is Mycobacterium kansasii. The experiment in a line: Antimycobacterial activity against Mycobacterium kansasii 6509/96 after 7 days. Type of data set: functional. The note with it: 6509/96, 168 h.
Data set [18] deals with Mycobacterium kansasii. In words: Antimycobacterial activity against Mycobacterium kansasii 235/80 after 7 days. Conditions: 235/80, 168 h. It is filed as functional.
In data set [19] the target is T1, Enoyl-[acyl-carrier-protein] reductase [NADH] (Mycobacterium tuberculosis). The experiment in a line: Inhibition of Mycobacterium tuberculosis H37Rv InhA assessed as reduction of methoxy and keto mycolic acid synthesis at 40 uM preincubated for 1 hr followed by [14C]glucose addition and measured after 24 hrs by TLC analysis.
Data set [20] shares this target. In words: Inhibition of Mycobacterium tuberculosis H37Rv InhA assessed as reduction of alpha mycolic acid synthesis at 40 uM preincubated for 1 hr followed by [14C]glucose addition and measured after 24 hrs by TLC analysis.
The target is the same in data set [21]. The experiment in a line: Inhibition of Mycobacterium tuberculosis H37Rv InhA assessed as reduction of methyl esters of fatty acid synthesis at 40 uM preincubated for 1 hr followed by [14C]glucose addition and measured after 24 hrs by TLC analysis.
The target is the same in data set [22]. The experiment in a line: Inhibition of Mycobacterium tuberculosis H37Rv InhA assessed as reduction of cardiolipin synthesis at 4 to 8 uM preincubated for 24 hrs followed by [14C]acetate addition and measured after 24 hrs by TLC analysis.
The target is the same in data set [23]. In words: Inhibition of Mycobacterium tuberculosis H37Rv InhA assessed as reduction of trehalose dimycolate synthesis at 4 to 8 uM preincubated for 24 hrs followed by [14C]acetate addition and measured after 24 hrs by TLC analysis.
Data set [24] has the same target. In words: Inhibition of Mycobacterium tuberculosis H37Rv InhA assessed as reduction of methyl esters of fatty acid synthesis at 4 to 8 uM preincubated for 24 hrs followed by [14C]acetate addition and measured after 24 hrs by TLC analysis.
The target is the same in data set [25]. The experiment in a line: Inhibition of Mycobacterium tuberculosis H37Rv InhA assessed as reduction of alpha mycolic acid synthesis at 4 to 8 uM preincubated for 24 hrs followed by [14C]acetate addition and measured after 24 hrs by TLC analysis.
Data set [26] has the same target. In words: Inhibition of Mycobacterium tuberculosis H37Rv InhA assessed as reduction of trehalose monomycolate synthesis at 4 to 8 uM preincubated for 24 hrs followed by [14C]acetate addition and measured after 24 hrs by TLC analysis.
The target is the same in data set [27]. In words: Inhibition of Mycobacterium tuberculosis H37Rv InhA assessed as reduction of phosphatidylethanolamine synthesis at 4 to 8 uM preincubated for 24 hrs followed by [14C]acetate addition and measured after 24 hrs by TLC analysis.
Data set [28] shares this target. The experiment in a line: Inhibition of Mycobacterium tuberculosis H37Rv InhA assessed as reduction of methoxy and keto mycolic acid synthesis at 4 to 8 uM preincubated for 24 hrs followed by [14C]acetate addition and measured after 24 hrs by TLC analysis.

The term MIC denotes the lowest concentration found to suppress growth. As usually defined, the IC50 is the midpoint of a concentration-inhibition curve. `CNC(=O)NNC(=O)c1ccncc1`: the inhibition entry in data set [1], in data set [12], in data set [13], in data set [14], in data set [19] and in data set [20] was “Active” in each case. In addition, the inhibition result in data set [21] is “Active”. In addition, the minimal inhibitory concentration (MIC) was more than 1000 µM against Mycobacterium kansasii [2]; 500 µM (≈ 97.1 µg/mL) with Mycobacterium kansasii [3]; more than 1000 µM with Mycobacterium kansasii [5]; 1 µM (≈ 0.194 µg/mL) in [6]; more than 1000 µM with Mycobacterium avium [7]; 1000 µM (≈ 194 µg/mL) in the data set on Mycobacterium kansasii [11]. The MIC with Mycobacterium avium [15] is more than 1000 µM; in data set [16] it was 0.5 µM (≈ 0.0971 µg/mL); against Mycobacterium kansasii [17], 500 µM (≈ 97.1 µg/mL); in the data set on Mycobacterium kansasii [18], 1000 µM (≈ 194 µg/mL). For the same compound, the result in data set [4], in data set [8] and in data set [10] was inactive. In addition, in [9], the selectivity ratio at 336 h is more than 5000. Moreover, the half-inhibitory concentration (IC50) in the data set with HepG2 is more than 5000 µM.

Take `CCCCCCCCCCCCNc1nnc(-c2ccncc2)o1`: the minimum inhibitory concentration (MIC) with Mycobacterium kansasii [2] worked out at 125 µM (≈ 41.3 µg/mL); in the data set with Mycobacterium kansasii [3], 125 µM (≈ 41.3 µg/mL); against Mycobacterium kansasii [5], 125 µM (≈ 41.3 µg/mL); in data set [6], 8 µM (≈ 2.64 µg/mL); in the data set with Mycobacterium avium [7], 8 µM (≈ 2.64 µg/mL); with Mycobacterium kansasii [11], 125 µM (≈ 41.3 µg/mL). Moreover, the minimal inhibitory concentration (MIC) was found to be 16 µM (≈ 5.29 µg/mL) against Mycobacterium avium [15], 4 µM (≈ 1.32 µg/mL) in data set [16], 125 µM (≈ 41.3 µg/mL) in the data set with Mycobacterium kansasii [17] and 125 µM (≈ 41.3 µg/mL) against Mycobacterium kansasii [18]. The result in data set [4] and in [10] was Active. For the same compound, the inhibition result in [22], in [23], in data set [24], in [25], in data set [26] and in data set [27] was “inactive” each time. Further, in [28], the inhibition result was “inactive”. In [9], the selectivity ratio at 336 h was more than 6.25. Besides, the half-maximal inhibitory concentration (IC50) in the data set with HepG2 was more than 50 µM.

Values taken from ChEMBL document CHEMBL4152223 (Eur J Med Chem, 2018).
